SENP8 block-1: human SENP8 protease inhibitors, primary screen, biochemical, fluorescence, Nedd8 protein substrate, uHTS; inhibition, % at 20 µM; recombinant SENP8; actives 0.64% (n = 360,000); in the data active = inhibition mostly above about 40%, no sharp cut-off; inactive = mostly below about 27%
SENP1 FRET inh: human SENP1 catalytic domain inhibitors, primary screen, biochemical, FRET, uHTS. inhibition, % at 10 µM. actives 0.21% (n = 360,000). recombinant SENP1 catalytic domain, CyPet-SUMO1-YPet FRET cleavage;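 active = inhibition at least 30% at 10 µM, raw YFP signal under a set limit, fluorescence ratio 0.5 to 1.5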;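 also: 0% = enzyme with DMSO and 100% = no enzyme wells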
Target sequence (Q9P0U3 419-644 limits assumed): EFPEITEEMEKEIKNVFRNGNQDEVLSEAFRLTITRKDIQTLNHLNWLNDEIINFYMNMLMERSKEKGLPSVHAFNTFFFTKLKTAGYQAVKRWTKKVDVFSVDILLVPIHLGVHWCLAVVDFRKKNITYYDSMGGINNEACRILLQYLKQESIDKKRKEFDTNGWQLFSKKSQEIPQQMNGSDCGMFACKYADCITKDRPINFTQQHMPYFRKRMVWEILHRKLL
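system = hSENP1 catalytic domain, recombinant | reagent = SFCypet-SUMO1-SFYpet substrate at 25 nM | doses = one dose per compound, 10 µM, 0.5% DMSO | incubation = enzyme reaction for 50 min at room temperature, dark | measured by = FRET, CFP and YFP emission | controls = no-enzyme low, enzyme-DMSO high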
SENP8 block-2: SENP8 protease inhibitors, primary screen, biochemical, luminescence; Sentrin-specific protease 8 (Homo sapiens), Q96LD8; actives 1.2% (n = 330,000); inhibition, % at 10 µM; purified SENP8, Z-RLRGG-aminoluciferin cleavage; AID 2540, 2010; in the data active = inhibition above about 50%
SENP7 inh: SENP7 protease inhibitors, primary screen, biochemical, luminescence, uHTS; Sentrin-specific protease 7 (Homo sapiens), Q9BQF6; recombinant SENP7, Z-RLRGG-aminoluciferin luminescence, 40 min; inhibition, % at 5 µM; actives 1.5% (n = 330,000); AID 434973, 2010;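 active = inhibition above about 50% at the single test dose, limit read from the data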;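 also: plate controls were DMSO with enzyme for no effect and no enzyme buffer wells for full effect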
Target sequence (Q9BQF6 706-1050 limits assumed): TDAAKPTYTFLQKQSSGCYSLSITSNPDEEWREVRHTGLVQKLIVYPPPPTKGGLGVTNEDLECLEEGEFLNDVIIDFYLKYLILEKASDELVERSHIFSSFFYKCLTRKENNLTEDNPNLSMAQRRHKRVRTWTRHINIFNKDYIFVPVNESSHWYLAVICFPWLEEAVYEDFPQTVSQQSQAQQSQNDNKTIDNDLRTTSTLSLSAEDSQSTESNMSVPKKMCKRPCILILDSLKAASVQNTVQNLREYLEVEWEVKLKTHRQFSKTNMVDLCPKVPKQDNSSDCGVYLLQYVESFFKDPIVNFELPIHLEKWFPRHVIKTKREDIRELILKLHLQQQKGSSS
Apaf-1 inh: inhibitors of human Apaf-1 apoptosome, primary screen, biochemical, DEVD-Rh110 fluorescence, uHTS. Apoptotic protease-activating factor 1 (Homo sapiens), O14727. reconstituted apoptosome caspase-3 activity. inhibition, % at 20 µM. actives 0.71% (n = 330,000). AID 489030, 2010; active = inhibition of at least 40% at 20 µM;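 also: plate controls were DMSO wells for no effect and DEVD-CHO caspase inhibitor wells for full effect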
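System: reconstituted apoptosome with Apaf-1, cytochrome c, caspase-9, procaspase-3, dATP; Signal: Rh110 fluorescence intensity; Schedule: 30 min compound preincubation, 50 min activation, room temperature; Reagent: cytochrome c trigger plus (Z-DEVD)2-Rh110 caspase-3 substrate.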
SENP6 block: SENP6 protease inhibitors, primary screen, biochemical, luminescence, uHTS | Recombinant SENP6 catalytic domain, aminoluciferin luminescence | AID 2599, 2010 | Sentrin-specific protease 6 (Homo sapiens), Q9GZR1 | inhibition, % at 10 µM | actives 1.8% (n = 330,000);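 active = inhibition above about 50% at the single tested dose, limit read from the data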;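 also: plate controls were DMSO wells with enzyme for no effect and DMSO wells lacking enzyme for full effect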
SENP8 confirm: SENP8 protease inhibitors, retest, confirmation, biochemical, luminescence, single concentration; shares compounds with SENP7 inh; actives 40% (n = 6,200); inhibition, % at 12.5 µM; Recombinant SENP8, Z-RLRGG-aminoluciferin luminescence, 60 min;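 active = mean inhibition across replicates above about 50%, limit read from the data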
SENP6 confirm: SENP6 protease inhibitors, confirmation, biochemical, luminescence, single concentration | recombinant SENP6, Z-RLRGG-aminoluciferin luminescence | shares compounds with SENP7 inh | inhibition, % at 12.5 µM | actives 58% (n = 6,200)
SENP7 conf: SENP7 protease inhibitors, retest, confirmation, biochemical, luminescence, single concentration. shares compounds with SENP7 inh. recombinant SENP7, Z-RLRGG-aminoluciferin luminescence, 40 min. inhibition, % at 12.5 µM. actives 69% (n = 6,200)
Casp3 select: caspase-3 protease inhibitors, confirmation, selectivity assay for SENP inhibitor project, biochemical, single concentration | actives 60% (n = 6,200) | purified caspase-3, Z-DEVD-aminoluciferin luminescence, 60 min | shares compounds with SENP7 inh | AID 488918, 2010 | inhibition, % at 12.5 µM;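 active = mean inhibition above about 50%, limit read from the data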;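 also: plate controls were enzyme with DMSO for no effect and wells without caspase-3 for full effect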
Target sequence (P42574 28-227 limits assumed): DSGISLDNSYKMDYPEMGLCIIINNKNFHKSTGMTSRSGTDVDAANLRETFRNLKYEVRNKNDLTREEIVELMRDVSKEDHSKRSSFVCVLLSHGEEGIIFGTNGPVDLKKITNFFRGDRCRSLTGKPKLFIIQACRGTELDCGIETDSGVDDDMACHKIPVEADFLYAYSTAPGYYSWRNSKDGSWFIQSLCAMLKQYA
Luc interf: counter-screen for SENP inhibitors: luminescence interference; shares compounds with SENP7 inh; Pre-incubated SENP8/Z-RLRGG-aminoluciferin, luciferase luminescence interference; inhibition, % at 12.5 µM; actives 39% (n = 6,200);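 active = mean inhibition above about 50% when retested at one dose, limit read from the data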;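 also: plate controls were DMSO wells with completed reaction for no effect and substrate without enzyme for full effect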
Starred values were filed as active, the others as inactive; . = not tested or not shown. Only some compounds are listed: those with a hit (about 2.9% of all), similar ones and a draw of the others.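 The calls were made as follows, unless noted: active = mean inhibition above about 50% in the one-dose retest (limit read from the data); inactive = the rest.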

SMILES | SENP8 block-1 | SENP1 FRET inh | SENP8 block-2 | SENP7 inh | Apaf-1 inh | SENP6 block | SENP8 confirm | SENP6 confirm | SENP7 conf | Casp3 select | Luc interf
N#Cc1cc2nc(O)c(O)nc2cc1[N+](=O)[O-] | 11.6 | -1.4 | 9.8 | 5.9 | -3.0 | -2.6 | . | . | . | . | .
COc1ccc2c(c1OC)C(=O)OC2Nc1nc(-c2cc3ccccc3oc2=O)cs1 (centres undefined) | -241.5 | -5.9 | 90.0* | 91.0* | -7.9 | 96.1* | 90.8* | 95.3* | 87.9* | 94.1* | 86.4*
N/C(=N\OC(=O)c1ccccc1)c1cccnc1 | -7.2 | -0.9 | 24.1 | 55.6* | 0.5 | 39.3 | 16.0 | 17.1 | 60.9* | 72.5* | 37.6
O=C1c2c(O)cccc2C(C2OC(CO)[C@@H](O)[C@H](O)[C@H]2O)c2cc(CO)cc(O)c21 (some centres undefined) | 10.0 | 10.3 | -0.2 | 11.3 | 5.1 | -9.6 | . | . | . | . | .
Clc1ccc(/C=C/c2nc3ccccc3[nH]2)c(Cl)c1 | -272.6 | -4.3 | 97.1* | 99.0* | -0.6 | 100.0* | 99.4* | 100.5* | 103.7* | 97.7* | 34.2
CCc1nn(C(C)C(=O)NCc2cccc(OC)c2)c(=O)c2cc3occc3n12 (centres undefined) | -0.4 | -1.4 | 2.6 | 4.1 | 12.4 | 10.9 | . | . | . | . | .
CN(C)c1ccc(N=Cc2nc(-c3ccccc3)oc2OC(=O)c2cccc(Cl)c2)cc1 | 25.1 | -25.9 | -10.8 | 71.9* | 8.8 | 64.3* | 6.2 | 5.3 | -1.3 | 25.8 | 7.8
CC(=O)c1c(C)[nH]c(C(=O)Nc2ccc3c(c2)OCCO3)c1C | 16.3 | 1.1 | 23.1 | 57.5* | 6.6 | 57.6* | 57.1* | 53.3* | 83.8* | 75.1* | 59.7*
COc1ccc(-c2noc(Cc3cccs3)n2)cc1 | 18.9 | -0.4 | 29.6 | 12.7 | -5.6 | 50.2* | 38.0 | 38.7 | 69.3* | 27.8 | 28.3
CC(C)(C)N1CC23CCC(C[C@@H]2C1=O)O3 (some centres undefined) | 11.6 | -0.1 | -7.1 | 2.7 | -6.1 | -4.0 | . | . | . | . | .
Cc1ccc2oc(-c3ccco3)nc2c1 | -186.5 | -1.2 | 43.9 | 54.7* | 4.6 | 66.4* | -13.5 | 11.5 | 75.6* | 21.5 | 0.0
CCS(=O)(=O)c1nc(S(=O)(=O)c2ccc(C)cc2)c(NCCCn2ccnc2)s1 | 8.9 | 0.8 | -0.3 | -2.0 | -8.2 | 7.2 | . | . | . | . | .
COc1ccc(-c2nsc3c(N4CCCC4)ncnc23)cc1 | -274.1 | 0.4 | 15.2 | 74.3* | 3.6 | 51.6* | 37.5 | 33.6 | 51.2* | 57.7* | 17.3
CCOC(=O)C1(C)CCN1C(=O)c1ccc(N(C)C)cc1 (centres undefined) | 2.2 | 0.8 | . | . | . | . | . | . | . | . | .
COc1cc(OC)c2ccc(=O)oc2c1C(CCN1CCCC1)c1ccc2c(c1)OCO2 (centres undefined) | -153.9 | -3.4 | -3.6 | -0.5 | 12.5 | -10.0 | . | . | . | . | .
COc1ccc(-c2csc(-c3cccnc3)n2)cc1C | -172.2 | -0.3 | 5.0 | 5.1 | 10.9 | 21.4 | . | . | . | . | .
Cc1nc2sc(-c3ccccc3)cc2c(=O)[nH]1 | -63.8 | -22.6 | 76.4* | -5.9 | -12.1 | 86.3* | 36.8 | 82.0* | 98.2* | 92.4* | 28.7
Cc1ccc(-n2nnnc2SCC(=O)NC2CCS(=O)(=O)C2)c(C)c1 (centres undefined) | 15.8 | 0.1 | -5.7 | 9.9 | -0.4 | -7.0 | . | . | . | . | .
O=C(COc1cc2oc(=O)c3c(c2cc1Cl)CCC3)NCc1ccncc1 | -100.7 | -3.6 | -5.4 | 3.2 | -7.3 | 14.5 | . | . | . | . | .
O=C(/C=C/c1ccco1)Nc1ccccc1C(=O)O | -9.9 | -3.8 | 88.2* | 82.5* | 8.1 | 93.0* | 93.3* | 93.7* | 100.6* | 96.9* | 93.4*
O=C(Nc1cccnc1)c1cc(-c2ccc(Cl)cc2Cl)on1 | 1.7 | -0.9 | -4.2 | 64.1* | 0.9 | 15.0 | 18.5 | 20.2 | 17.1 | 18.3 | 7.5
O=C(Nc1ccc2c(c1)OCO2)Nc1ccc(F)cc1F | 4.6 | 1.2 | 72.9* | 90.1* | 11.9 | 90.0* | 76.5* | 76.1* | 97.8* | 88.7* | 85.8*
COc1ccc(NS(=O)(=O)c2cccc(C(=O)NCC(c3ccccc3)N(C)C)c2)cc1 (centres undefined) | 14.2 | -1.7 | -6.7 | 12.7 | 21.6 | -30.6 | . | . | . | . | .
CC1CCCCN1S(=O)(=O)c1ccc(C(=O)Nc2sccc2C(N)=O)cc1 (centres undefined) | -30.1 | 0.5 | 85.8* | 79.2* | 11.4 | 82.9* | 87.4* | 87.7* | 96.6* | 74.1* | 39.6
NS(=O)(=O)c1ccc(NC(=O)COC(=O)C2CC2)cc1 | 6.5 | 0.2 | 3.6 | -1.0 | -6.9 | 20.4 | . | . | . | . | .
SMILES | SENP8 block-1 | SENP1 FRET inh | SENP8 block-2 | SENP7 inh | Apaf-1 inh | SENP6 block | SENP8 confirm | SENP6 confirm | SENP7 conf | Casp3 select | Luc interf
CCCn1c(SCC(=O)NC(=O)Nc2ccc(C)cc2C)n[nH]c1=O | 7.9 | -1.3 | 7.2 | -2.3 | 4.2 | -5.9 | . | . | . | . | .
O=C(O)COn1c(-c2ccc(Cl)cc2)nc2ccc(Cl)cc21 | -7.1 | 1.6 | -7.3 | -7.7 | 5.9 | 0.5 | . | . | . | . | .
CC(=O)Nc1ccc(NC(=O)CSc2nnc(NC(=O)c3ccc(Br)o3)s2)cc1 | -86.2 | 0.4 | 69.9* | 47.8 | -9.7 | 86.6* | 17.3 | 13.7 | 13.8 | 48.9 | 1.8
O=c1c(-c2cc3ccccc3[nH]2)nc2ccccc2n1C(CCc1ccccc1)c1nc2ccccc2[nH]1 (centres undefined) | -430.5 | -16.5 | . | . | . | . | . | . | . | . | .
Cc1cc(C)cc(NC(=O)N2CCc3ccccc3C2)c1 | 5.4 | 0.6 | 23.9 | 43.0 | -4.7 | 55.3* | 43.4 | 36.6 | 69.0* | 50.2* | 50.7*
O=c1c2cnn(-c3ccccc3)c2nc(-c2cccs2)n1-c1ccc(Br)cc1 | -115.0 | 9.4 | 3.8 | -2.8 | 7.8 | 7.0 | . | . | . | . | .
CC(=O)c1ccc(NC(=O)CSc2nnc(NC(=O)c3ccco3)s2)cc1 | -23.4 | 1.1 | 54.8* | 46.7 | -7.8 | 55.4* | 8.6 | 10.4 | 14.8 | 13.4 | 6.9
O=C(C(O)c1ccccc1)N1CCN(S(=O)(=O)c2ccc(F)c(F)c2)CC1 (centres undefined) | 13.2 | 1.7 | . | . | . | . | . | . | . | . | .

Screening results as filed in PubChem.
